Experimental data published in ChEMBL document CHEMBL4627381, “Licochalcone A Selectively Resensitizes ABCG2-Overexpressing Multidrug-Resistant Cancer Cells to Chemotherapeutic Drugs” (J Nat Prod, 2020).

Tests used:
[1] = biological target: T1, Multidrug resistance-associated protein 1 (Homo sapiens, UniProt P33527); assay: Reversal of human ABCC1-mediated multidrug resistance in HEK293/MRP1 cells assessed as fold-change in etoposide IC50 at 2 uM after 72 hrs by CCK8 relative to etoposide IC50; format: cell-based
T1 sequence (P33527 whole entry): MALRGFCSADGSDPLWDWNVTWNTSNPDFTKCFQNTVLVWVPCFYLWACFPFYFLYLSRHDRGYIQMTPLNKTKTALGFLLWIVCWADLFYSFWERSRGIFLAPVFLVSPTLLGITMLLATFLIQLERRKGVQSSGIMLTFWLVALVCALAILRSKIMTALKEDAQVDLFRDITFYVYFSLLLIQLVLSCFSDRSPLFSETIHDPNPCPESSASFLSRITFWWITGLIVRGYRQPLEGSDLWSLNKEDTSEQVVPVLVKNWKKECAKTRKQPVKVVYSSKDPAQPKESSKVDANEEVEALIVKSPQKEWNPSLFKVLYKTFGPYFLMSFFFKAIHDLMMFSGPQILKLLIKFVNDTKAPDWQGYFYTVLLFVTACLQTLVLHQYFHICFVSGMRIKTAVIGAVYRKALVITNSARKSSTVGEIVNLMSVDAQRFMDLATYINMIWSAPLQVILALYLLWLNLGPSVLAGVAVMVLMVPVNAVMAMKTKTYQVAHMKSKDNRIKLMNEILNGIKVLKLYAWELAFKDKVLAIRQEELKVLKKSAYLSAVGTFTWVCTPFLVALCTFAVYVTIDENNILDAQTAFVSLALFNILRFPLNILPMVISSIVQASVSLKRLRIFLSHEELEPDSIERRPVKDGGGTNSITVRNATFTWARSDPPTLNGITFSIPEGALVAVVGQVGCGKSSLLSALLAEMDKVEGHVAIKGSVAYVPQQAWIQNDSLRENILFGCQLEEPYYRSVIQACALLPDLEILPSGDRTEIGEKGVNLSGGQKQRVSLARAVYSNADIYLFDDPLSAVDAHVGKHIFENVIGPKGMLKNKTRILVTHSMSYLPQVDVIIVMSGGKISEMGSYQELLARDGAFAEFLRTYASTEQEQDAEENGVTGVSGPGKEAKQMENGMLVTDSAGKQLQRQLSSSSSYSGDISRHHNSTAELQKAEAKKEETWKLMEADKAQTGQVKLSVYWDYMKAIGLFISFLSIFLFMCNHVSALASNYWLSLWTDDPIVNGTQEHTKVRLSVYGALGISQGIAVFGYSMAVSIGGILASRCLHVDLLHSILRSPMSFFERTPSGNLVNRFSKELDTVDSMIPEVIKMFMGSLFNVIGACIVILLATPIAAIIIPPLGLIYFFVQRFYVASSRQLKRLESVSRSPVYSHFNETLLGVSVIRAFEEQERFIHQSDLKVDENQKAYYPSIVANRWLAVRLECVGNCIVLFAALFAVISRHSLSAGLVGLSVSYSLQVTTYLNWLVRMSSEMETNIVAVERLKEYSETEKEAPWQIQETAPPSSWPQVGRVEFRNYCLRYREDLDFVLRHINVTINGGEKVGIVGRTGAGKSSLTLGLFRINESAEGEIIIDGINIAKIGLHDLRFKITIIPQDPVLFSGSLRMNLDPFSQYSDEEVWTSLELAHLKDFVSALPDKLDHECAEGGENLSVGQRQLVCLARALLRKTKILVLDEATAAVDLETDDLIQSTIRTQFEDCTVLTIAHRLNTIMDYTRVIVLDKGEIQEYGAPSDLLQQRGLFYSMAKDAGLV
In short: (§1)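 Cells were seeded at 5000/well for 24 h, then given colchicine, etoposide, mitoxantrone or topotecan ± non-toxic modulator (0.5–3.0 μM) for 72 h, with DMSO up to 0.5%. IC50 came from fitted curves (mean ± SD, three experiments). Fold-reversal = IC50 without modulator ÷ IC50 with modulator.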

[2] = biological target: T2, Broad substrate specificity ATP-binding cassette transporter ABCG2 (Homo sapiens, UniProt Q9UNQ0); assay: Reversal of ABCG2 (unknown origin)-mediated multidrug resistance in human H460-MX20 cells assessed as fold change in mitoxantrone IC50 at 0.5 uM after 72 hrs by MTT assay relative to mitoxantrone IC50; format: cell-based
T2 sequence (Q9UNQ0 whole entry): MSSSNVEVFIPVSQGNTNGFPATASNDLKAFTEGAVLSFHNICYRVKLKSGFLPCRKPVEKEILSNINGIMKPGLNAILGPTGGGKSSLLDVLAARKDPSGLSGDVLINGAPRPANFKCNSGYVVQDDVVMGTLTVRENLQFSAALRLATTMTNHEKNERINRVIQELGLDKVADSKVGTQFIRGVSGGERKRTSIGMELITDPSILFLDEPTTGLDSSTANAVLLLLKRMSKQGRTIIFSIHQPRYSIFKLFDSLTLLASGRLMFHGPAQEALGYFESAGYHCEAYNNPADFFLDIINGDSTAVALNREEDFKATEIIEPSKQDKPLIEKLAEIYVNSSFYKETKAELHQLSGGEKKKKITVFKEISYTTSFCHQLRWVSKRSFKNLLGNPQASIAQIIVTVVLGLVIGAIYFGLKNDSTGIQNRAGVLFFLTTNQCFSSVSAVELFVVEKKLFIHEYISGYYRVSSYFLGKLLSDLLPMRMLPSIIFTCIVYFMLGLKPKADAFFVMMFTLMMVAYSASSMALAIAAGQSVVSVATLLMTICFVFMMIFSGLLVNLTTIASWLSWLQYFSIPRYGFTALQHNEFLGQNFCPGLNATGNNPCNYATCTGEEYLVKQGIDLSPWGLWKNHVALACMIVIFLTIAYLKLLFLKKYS
In short: (§2)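 Cells held drug-free 7 days, seeded at 5000 per well for 24 h, then exposed 72 h to mitoxantrone or topotecan dilutions with DMSO (≤0.5%), LCA 0.5–3.0 μM, or Ko143 1.0 μM. Viability was read by MTT. IC50 came from fitted dose-response curves of three independent experiments. Fold-reversal = IC50 without modulator divided by IC50 with modulator.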

[3] = biological target: ATP-dependent translocase ABCB1 (Homo sapiens, UniProt P08183); assay: Reversal of human ABCB1-mediated multidrug resistance in HEK293/MDR19 cells assessed as fold change in colchicine IC50 at 2 uM after 72 hrs by CCK8 relative to colchicine IC50; format: cell-based; in short: as §1
Chain of ATP-dependent translocase ABCB1 (P08183 whole entry): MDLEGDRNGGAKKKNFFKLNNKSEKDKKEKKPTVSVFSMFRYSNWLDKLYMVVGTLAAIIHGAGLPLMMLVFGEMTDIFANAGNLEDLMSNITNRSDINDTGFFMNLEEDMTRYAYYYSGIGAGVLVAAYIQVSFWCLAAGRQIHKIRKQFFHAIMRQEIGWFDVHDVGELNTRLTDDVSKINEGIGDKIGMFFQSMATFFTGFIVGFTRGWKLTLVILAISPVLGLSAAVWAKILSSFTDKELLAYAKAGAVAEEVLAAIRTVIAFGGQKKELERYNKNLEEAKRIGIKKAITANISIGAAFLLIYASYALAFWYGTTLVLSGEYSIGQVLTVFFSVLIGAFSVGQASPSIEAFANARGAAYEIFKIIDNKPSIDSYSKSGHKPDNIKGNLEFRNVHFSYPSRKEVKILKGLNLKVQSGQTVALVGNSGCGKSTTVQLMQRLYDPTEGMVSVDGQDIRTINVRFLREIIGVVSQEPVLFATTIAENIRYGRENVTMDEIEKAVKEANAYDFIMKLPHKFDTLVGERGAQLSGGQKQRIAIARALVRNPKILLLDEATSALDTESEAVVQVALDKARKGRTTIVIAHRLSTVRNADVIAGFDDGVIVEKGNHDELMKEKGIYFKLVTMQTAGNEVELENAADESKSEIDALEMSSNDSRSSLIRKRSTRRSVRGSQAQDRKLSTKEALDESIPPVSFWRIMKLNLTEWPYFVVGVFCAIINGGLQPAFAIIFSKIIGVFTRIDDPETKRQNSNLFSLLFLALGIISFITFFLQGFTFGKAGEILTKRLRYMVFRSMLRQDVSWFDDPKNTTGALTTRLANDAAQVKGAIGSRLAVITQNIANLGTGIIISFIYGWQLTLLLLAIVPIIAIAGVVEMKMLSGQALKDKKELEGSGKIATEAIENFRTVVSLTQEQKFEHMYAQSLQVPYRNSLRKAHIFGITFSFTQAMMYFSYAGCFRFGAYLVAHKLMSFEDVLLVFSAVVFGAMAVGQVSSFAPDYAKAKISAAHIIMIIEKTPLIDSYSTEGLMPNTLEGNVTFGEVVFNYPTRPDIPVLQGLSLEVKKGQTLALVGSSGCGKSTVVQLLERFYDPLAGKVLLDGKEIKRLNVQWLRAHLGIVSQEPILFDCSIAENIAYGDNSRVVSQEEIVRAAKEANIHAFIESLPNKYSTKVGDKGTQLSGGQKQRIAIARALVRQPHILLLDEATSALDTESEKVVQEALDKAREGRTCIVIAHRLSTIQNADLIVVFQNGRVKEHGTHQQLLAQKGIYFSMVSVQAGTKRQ

[4] = system: S1; assay: Induction of apoptosis in human S1 cells assessed as necrotic cells at 10 uM incubated for 48 hrs in presence of topotecan by annexin V/propidium iodide staining based flow cytometry (reference value: 0.2%); format: functional
In short: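 S1 cells were exposed for 48 h to DMSO, 10 μM compound, 5 μM topotecan, or 5 μM topotecan plus 10 μM compound. They were then stained with 1.25 μg/mL annexin V–FITC and 0.1 mg/mL PI for 15 min at room temperature. 10000 cells per sample were analysed by flow cytometry; three independent experiments.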

[5] = biological target: T1, Multidrug resistance-associated protein 1; assay: Reversal of human ABCC1-mediated multidrug resistance in HEK293/MRP1 cells assessed as fold-change in etoposide IC50 at 3 uM after 72 hrs by CCK8 relative to etoposide IC50; format: cell-based; in short: as §1
[6] = system: S1; assay: Effect on topotecan-induced cytotoxicity against human S1 cells assessed as fold change in topotecan IC50 at 3 uM after 72 hrs by MTT assay relative to topotecan IC50; format: functional
In short: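 Parental S1 colon and H460 lung cancer cells were exposed for 72 h to a mitoxantrone or topotecan concentration series, with or without modulator at 0.5–3.0 μM, and read by MTT. Fold-reversal is IC50 without modulator divided by IC50 with modulator, taken from dose-response curves of three independent experiments.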

[7] = biological target: T2, Broad substrate specificity ATP-binding cassette transporter ABCG2; assay: Reversal of human ABCG2-mediated multidrug resistance in HEK293/R482 cells assessed as fold change in mitoxantrone IC50 at 2 uM after 72 hrs by CCK8 assay relative to mitoxantrone IC50; format: cell-based; in short: as §1
[8] = biological target: T2, Broad substrate specificity ATP-binding cassette transporter ABCG2; assay: Modulation of human ABCG2 expressed in HEK293/R482 cells assessed as increase in intracellular pheophorbide A accumulation at 20 uM incubated for 1 hr by FACScan flow cytometry; format: cell-based
In short: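 Cells held drug-free 7 days. 3 × 10^5 cells were suspended in IMDM with 5% FCS and loaded with pheophorbide A (ex 395/em 670 nm) for 1 h, with or without LCA (20 μM for single-concentration accumulation) or Ko143 3 μM as reference. Read immediately by flow cytometry. Efflux inhibition was run over a concentration range; mean ± SD of three experiments.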

[9] = biological target: T2, Broad substrate specificity ATP-binding cassette transporter ABCG2; assay: Reversal of human ABCG2-mediated multidrug resistance in HEK293/R482 cells assessed as fold-change in topotecan IC50 at 3 uM after 72 hrs by CCK8 relative to topotecan IC50; format: cell-based; in short: as §1
[10] = system: S1-M1-80; assay: Induction of apoptosis in human S1-M1-80 cells harboring ABCG2 (unknown origin) assessed as necrotic cells at 10 uM incubated for 48 hrs by annexin V/propidium iodide staining based flow cytometry (reference value: 0.3%); format: functional
[11] = biological target: T2, Broad substrate specificity ATP-binding cassette transporter ABCG2; assay: Reversal of ABCG2 (unknown origin)-mediated multidrug resistance in human H460-MX20 cells assessed as fold change in topotecan IC50 at 0.5 uM after 72 hrs by MTT assay relative to topotecan IC50; format: cell-based; in short: as §2
[12] = system: HEK293; assay: Effect on topotecan-induced cytotoxicity against HEK293 cells assessed as fold change in topotecan IC50 at 1 uM after 72 hrs by CCK8 assay relative to topotecan IC50; format: cell-based; details: human, hek293, 72 h
In short: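 Reversal assay in parental pcDNA-HEK293 and transfected HEK293 lines (ABCB1 for colchicine, ABCC1 for etoposide, ABCG2 for mitoxantrone/topotecan). Substrate drug series was given with or without nontoxic modulator (0.5, 1.0, 2.0 or 3.0 μM) for 72 h, with a CCK-8 read-out. Fold-reversal is substrate IC50 without modulator divided by IC50 with modulator. Three independent experiments.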

[13] = biological target: T1, Multidrug resistance-associated protein 1; assay: Modulation of human ABCC1 expressed in HEK293/MRP1 cells assessed as increase in intracellular calcein-AM accumulation at 20 uM incubated for 10 mins by FACScan flow cytometry; format: cell-based
In short: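 Cells held drug-free 7 days. 3 × 10^5 cells in IMDM with 5% FCS were loaded with calcein-AM for 10 min, with or without 20 μM LCA. Reference inhibitors were tariquidar 3 μM (ABCB1) and MK-571 25 μM (ABCC1). Calcein fluorescence (ex 485/em 535 nm) was read by flow cytometry; at least three independent experiments.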

C=CC(C)(C)c1cc(/C=C/C(=O)c2ccc(O)cc2)c(OC)cc1O [LICOAGROCHACONE A]
fold change (FC) [1]: 1
fold change (FC) [2]: 2.6
fold change (FC) [3]: 0.8
Activity [4]: 3%
fold change (FC) [5]: 1.1
fold change (FC) [6]: 0.9
fold change (FC) [7]: 6.5
Activity [8]: Active
fold change (FC) [9]: 4.7
Activity [10]: 0.2%
fold change (FC) [11]: 3.6
fold change (FC) [12]: 1
Activity [13]: Not Active
